Assay results published in ChEMBL document CHEMBL3351851, “Discovery and optimization of novel small-molecule HIV-1 entry inhibitors using field-based virtual screening and bioisosteric replacement” (Bioorg Med Chem Lett, 2014).

Tests used:
[1] = test system: Human immunodeficiency virus 1; experiment: Antiviral activity against HIV1 pseudotyped virus expressed in human U87 cells co-expressing AMLV envelope after 48 hrs by cell-based luciferase reporter gene assay; type: functional, organism-based; conditions: u-87mg atcc
How it was run: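 Single-round infection of U87-CD4/CCR5 or U87-CD4/CXCR4 cells (seeded at 1.2x10⁴/well, infected next day) with 20 ng p24 per well of luciferase-reporter pseudovirus made in 293T cells using pNL4-3-LucR⁺E⁻. Compounds were applied in six to nine serial dilutions (1:10 or 1:5) alongside DMSO, in triplicate. Luciferase was read at 48 h, and percent infection was taken relative to DMSO wells.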

[2] = test system: Human immunodeficiency virus 1; experiment: Antiviral activity against Human immunodeficiency virus type 1 (JRCSF ISOLATE) pseudotyped virus expressed in human U87 cells after 48 hrs by luciferase reporter gene assay; type: functional, cell-based, U-87MG ATCC; conditions: Human immunodeficiency virus 1, JRCSF ISOLATE, U-87 MG
How it was run: (§1)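 Envelope-pseudotyped, single-round luciferase-reporter virus was made in 293T cells co-transfected with pNL4-3-LucR+E- and the matching Env vector. U87-CD4/CCR5 or U87-CD4/CXCR4 cells were seeded at 1.2x10⁴ per well and infected next day with 20 ng p24 per well plus compound (6–9 dilutions, 1:10 or 1:5, triplicate) or DMSO. Luciferase was read at 48 h; % infection is relative to DMSO wells.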

[3] = test system: Human immunodeficiency virus 1; experiment: Antiviral activity against HIV1 isolate Hxbc2 pseudotyped virus expressed in human U87 cells after 48 hrs by luciferase reporter gene assay; type: functional, organism-based, U-87MG ATCC; conditions: Human immunodeficiency virus 1, isolate Hxbc2, U-87 MG; how it was run: as §1
[4] = test system: Human immunodeficiency virus 1; experiment: Antiviral activity against Human immunodeficiency virus type 1 (isolate YU2) pseudotyped virus expressed in human U87 cells after 48 hrs by cell-based luciferase reporter gene assay; type: functional, U-87MG ATCC; conditions: Human immunodeficiency virus 1, isolate YU2, U-87 MG; how it was run: as §1
[5] = test system: Human immunodeficiency virus 2; experiment: Antiviral activity against HIV2 isolate CDC310319 infected in human PBMC; type: functional, organism-based; conditions: Human immunodeficiency virus 2, isolate CDC310319
[6] = test system: Human immunodeficiency virus 1; experiment: Antiviral activity against HIV1 subtype A isolate 92UG037 infected in human PBMC; type: functional, organism-based; conditions: Human immunodeficiency virus 1, isolate 92UG037
[7] = test system: Human immunodeficiency virus 1; experiment: Antiviral activity against HIV1 subtype B isolate 91US004 infected in human PBMC; type: functional, organism-based; conditions: Human immunodeficiency virus 1, isolate 91US004
[8] = test system: Human immunodeficiency virus 1; experiment: Antiviral activity against HIV1 subtype B isolate 94US_33931N infected in human PBMC; type: functional, organism-based; conditions: Human immunodeficiency virus 1, isolate 94US_33931N
[9] = test system: Human immunodeficiency virus 1; experiment: Antiviral activity against HIV1 subtype C isolate 98US_MSC5016 infected in human PBMC; type: functional, organism-based; conditions: Human immunodeficiency virus 1, isolate 98US_MSC5016
[10] = test system: Human immunodeficiency virus 1; experiment: Antiviral activity against HIV1 subtype D isolate 99UG_A07412M1 infected in human PBMC; type: functional, organism-based; conditions: Human immunodeficiency virus 1, isolate 99UG_A07412M1
[11] = Antiviral index, ratio of TC50 for human PBMC to IC50 for HIV1 subtype A isolate 92UG037
[12] = Antiviral index, ratio of TC50 for human PBMC to IC50 for HIV1 subtype B isolate 91US004
[13] = Antiviral index, ratio of TC50 for human PBMC to IC50 for HIV1 subtype B isolate 94US_33931N
[14] = Antiviral index, ratio of TC50 for human PBMC to IC50 for HIV1 subtype C isolate 98US_MSC5016
[15] = Antiviral index, ratio of TC50 for human PBMC to IC50 for HIV1 subtype D isolate 99UG_A07412M1

Question: With COc1cnc(Cl)c2[nH]cc(C(=O)C(=O)N3CC4CN(C(=O)c5ccccc5)CC4C3)c12 (stereo not given) as the compound, how does the IC50 [1] read?
Answer: Not Active

Question: What about the IC50 [2] of the same compound?
Answer: 980 nM

Question: And the IC50 [3]?
Answer: 16800 nM

Question: Which IC50 [4] does the source give for O=C(CSc1ncnc2sccc12)N1CCN(C(=O)c2cccs2)CC1 here?
Answer: 33700 nM

Question: And the IC50 [1]?
Answer: Not Active

Question: Which results are given for Cc1cc(C)nc(SCC(=O)N2CCN(C(=O)c3ccccc3)CC2)n1?
Answer: IC50 [4]: 153000 nM; IC50 [1]: Not Active

Question: Which IC50 [1] does the source give for O=C(c1ccccc1)N1CC2CN(C(=O)c3ccc4c5c(cccc35)CC4)CC2C1 (stereo not given) here?
Answer: Not Active

Question: And the IC50 [2]?
Answer: 100000 nM

Question: Which IC50 [4] does the source give for O=C(Cc1cccc2ccccc12)N1CCN(C(=O)c2ccco2)CC1 here?
Answer: 79400 nM

Question: And the IC50 [1]?
Answer: Not Active

Question: Which IC50 [1] does the source give for COc1cnc(-n2cnc(C)n2)c2[nH]cc(C(=O)C(=O)N3CC4CN(C(=O)C5=CCCCC5)CC4C3)c12 (stereo not given) here?
Answer: Not Active

Question: What about the IC50 [5] of the same compound?
Answer: > 100000 nM

Question: What about the IC50 [2] of the same compound?
Answer: 2 nM

Question: And the IC50 [3]?
Answer: 0.6 nM

Question: And the IC50 [6]?
Answer: 25200 nM

Question: What about the IC50 [7] of the same compound?
Answer: 195 nM

Question: What about the IC50 [8] of the same compound?
Answer: 0.6 nM

Question: What about the IC50 [9] of the same compound?
Answer: 3900 nM

Question: What about the IC50 [10] of the same compound?
Answer: 490 nM

Question: And the Ratio [11]?
Answer: >3.97

Question: What about the Ratio [12] of the same compound?
Answer: >513

Question: And the Ratio [13]?
Answer: >166666

Question: And the Ratio [14]?
Answer: >25.6

Question: What about the Ratio [15] of the same compound?
Answer: >204

Question: Which results are given for O=C(COc1cccc2ccccc12)N1CCN(C(=O)c2ccccc2)CC1?
Answer: IC50 [4]: 53500 nM; IC50 [1]: Not Active

Question: For COc1cnc(-n2cnc(C)n2)c2[nH]cc(C(=O)C(=O)N3CC4CN(C(=O)c5ccccc5)CC4C3)c12 (stereo not given), which IC50 [1] is on record?
Answer: Not Active

Question: And the IC50 [2]?
Answer: 0.8 nM

Question: What about the IC50 [3] of the same compound?
Answer: 1 nM

Question: With O=C(c1ccccc1)N1CCN(C(=O)c2ccc3c4c(cccc24)CC3)CC1 as the compound, how does the IC50 [4] read?
Answer: 13100 nM

Question: What about the IC50 [1] of the same compound?
Answer: Not Active

Question: What does the source list for COc1ncc(OC)c2c(C(=O)C(=O)N3CC4CN(C(=O)c5ccccc5)CC4C3)c[nH]c12 (stereo not given)?
Answer: IC50 [1]: Not Active; IC50 [2]: 90 nM; IC50 [3]: 190 nM
